In brackets after ≈: the same amount, converted by molar mass.
Tests used:
Type in all cases: functional, organism-based
Meloidogyne incognita [1] = assay: Nematicidal activity against Meloidogyne incognita J2 (root-knot nematode) larvae immersed in compound solution for 24 hr assessed as reduction in larval motility
Summary of the method: (§1)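 J2 hatched at 28 °C in modified Baermann funnels from eggs extracted from roots with sodium hypochlorite. Ethanol stocks were diluted in water with Tween-20 (final ethanol ≤1%, Tween-20 ≤0.3% v/v), with water and solvent controls. Fifteen J2 per well, covered, dark, 28 °C. Motile/immotile scored microscopically. Control-corrected (Schneider-Orelli), six replicates, run twice. EC50 from log-logistic regression.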

Meloidogyne incognita [2] = assay: Nematicidal activity against Meloidogyne incognita J2 (root-knot nematode) larvae immersed in compound solution for 96 hr assessed as reduction in larval motility; summary of the method: as §1
Meloidogyne incognita [3] = assay: Nematicidal activity against Meloidogyne incognita J2 (root-knot nematode) larvae immersed in compound solution for 48 hr assessed as reduction in larval motility; summary of the method: as §1
Meloidogyne javanica = assay: Nematicidal activity against Meloidogyne javanica J2 (root-knot nematode) larvae immersed in compound solution for 48 hr assessed as reduction in larval motility

## C/C=C/c1ccc(OC)cc1 [ANETHOLE]
Meloidogyne incognita [1]
  EC50: 170 µg/mL (≈ 1150 µM)
Meloidogyne incognita [2]
  EC50: 124 µg/mL (≈ 837 µM)
Meloidogyne incognita [3]
  EC50: 140 µg/mL (≈ 945 µM)

## C=C1CC/C=C(\C)CC[C@@H]2[C@@H]1CC2(C)C [BETA-CARYOPHYLLENE]
Meloidogyne incognita [1]
  EC50: > 1800 µg/mL
Meloidogyne incognita [2]
  EC50: 307 µg/mL (≈ 1500 µM)
Meloidogyne incognita [3]
  EC50: 433 µg/mL (≈ 2120 µM)

## Cc1ccc(C(C)C)cc1O [CARVACROL]
Meloidogyne incognita [1]
  EC50: 264 µg/mL (≈ 1760 µM)
Meloidogyne incognita [2]
  EC50: 117 µg/mL (≈ 779 µM)
Meloidogyne incognita [3]
  EC50: 176 µg/mL (≈ 1170 µM)
Meloidogyne javanica
  EC50: 0.128 uL/ml

## C=C(C)[C@H]1CC=C(C)CC1 [D-LIMONENE]
Meloidogyne incognita [1]
  EC50: > 1680 µg/mL
Meloidogyne incognita [2]
  EC50: > 1680 µg/mL
Meloidogyne incognita [3]
  EC50: > 1680 µg/mL

## CC12CCC(CC1)C(C)(C)O2 [EUCALYPTOL]
Meloidogyne incognita [1]
  EC50: > 1840 µg/mL
Meloidogyne incognita [2]
  EC50: 1600 µg/mL (≈ 10400 µM)
Meloidogyne incognita [3]
  EC50: > 1840 µg/mL

## C=CCc1ccc(O)c(OC)c1 [EUGENOL]
Meloidogyne incognita [1]
  EC50: 256 µg/mL (≈ 1560 µM)
Meloidogyne incognita [2]
  EC50: < 133 µg/mL
Meloidogyne incognita [3]
  EC50: 192 µg/mL (≈ 1170 µM)

## CC(C)=CCC/C(C)=C/CO [GERANIOL]
Meloidogyne incognita [1]
  EC50: 237 µg/mL (≈ 1540 µM)
Meloidogyne incognita [2]
  EC50: 105 µg/mL (≈ 681 µM)
Meloidogyne incognita [3]
  EC50: 158 µg/mL (≈ 1020 µM)

## C=C(C)[C@@H]1CC=C(C)C(=O)C1 [L-CARVONE]
Meloidogyne incognita [1]
  EC50: 115 µg/mL (≈ 766 µM)
Meloidogyne incognita [2]
  EC50: < 120 µg/mL
Meloidogyne incognita [3]
  EC50: < 120 µg/mL

## C=CC(C)(O)CCC=C(C)C (stereo unspecified) [LINALOOL]
Meloidogyne incognita [1]
  EC50: 862 µg/mL (≈ 5590 µM)
Meloidogyne incognita [2]
  EC50: 284 µg/mL (≈ 1840 µM)
Meloidogyne incognita [3]
  EC50: 707 µg/mL (≈ 4580 µM)

## Cc1ccc(C(C)C)cc1 [P-CYMENE]
Meloidogyne incognita [1]
  EC50: > 1720 µg/mL
Meloidogyne incognita [2]
  EC50: > 1720 µg/mL
Meloidogyne incognita [3]
  EC50: > 1720 µg/mL

## CC(C)=C1CC[C@@H](C)CC1=O [PULEGONE]
Meloidogyne incognita [1]
  EC50: 150 µg/mL (≈ 985 µM)
Meloidogyne incognita [2]
  EC50: < 117 µg/mL
Meloidogyne incognita [3]
  EC50: < 117 µg/mL
Meloidogyne javanica
  EC50: 0.205 uL/ml

## CC1=CCC(O)(C(C)C)CC1 (stereo unspecified) [TERPINEOL]
Meloidogyne incognita [1]
  EC50: 392 µg/mL (≈ 2540 µM)
Meloidogyne incognita [2]
  EC50: 168 µg/mL (≈ 1090 µM)
Meloidogyne incognita [3]
  EC50: 290 µg/mL (≈ 1880 µM)

## Cc1ccc(C(C)C)c(O)c1 [THYMOL]
Meloidogyne incognita [1]
  EC50: 390 µg/mL (≈ 2600 µM)
Meloidogyne incognita [2]
  EC50: 160 µg/mL (≈ 1070 µM)
Meloidogyne incognita [3]
  EC50: 280 µg/mL (≈ 1860 µM)

Source: ChEMBL document CHEMBL3045047, “Phytochemistry and nematicidal activity of the essential oils from 8 Greek Lamiaceae aromatic plants and 13 terpene components” (J Agric Food Chem, 2010)
